Source: article PMC10339703 (Clinical and Translational Science, 2023)
Entries after “also recorded” stand apart in the source; their conditions may differ.

Tested on: healthy subjects
Assay: Safety and tolerability
Format: in vivo, human
Settings: for subjects with ADRs, percentage: SAD
Summary of the method: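 Randomized, double-blind, placebo-controlled (6:2, n = 8/cohort) single oral doses in healthy adults after ≥10 h fast, with sentinel pair observed 24 h first. TEAEs were graded by nature, incidence, severity, seriousness and outcome, coded in MedDRA 23.0. ADR: any AE whose causality to test compound could not be ruled out. Labs, vital signs, examinations and 12-lead ECGs were also monitored.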

[1] = SAD study, all subjects who received bersiporocin

O[C@H]1CCCN[C@@H]1CCCn1cnc2c(Cl)c(Cl)ccc21 [Bersiporocin]
ADRs, number of events (SAD single 100 mg capsule): 3
Abdominal discomfort (ADR), subjects n (%) (SAD single 100 mg capsule): 0
Abdominal distension (ADR), subjects n (%) (SAD single 100 mg capsule): 0
Abdominal pain (ADR), subjects n (%) (SAD single 100 mg capsule): 0
Abdominal pain upper (ADR), subjects n (%) (SAD single 100 mg capsule): 0
Constipation (ADR), subjects n (%) (SAD single 100 mg capsule): 0
Decreased appetite (ADR), subjects n (%) (SAD single 100 mg capsule): 0
Diarrhea (ADR), subjects n (%) (SAD single 100 mg capsule): 0
Dysgeusia (ADR), subjects n (%) (SAD single 100 mg capsule): 0
Epigastric discomfort (ADR), subjects n (%) (SAD single 100 mg capsule): 0
Gastroesophageal reflux disease (ADR), number of events (SAD single 100 mg capsule): 1
Gastroesophageal reflux disease (ADR), subjects n (%) (SAD single 100 mg capsule): 1 (16.7)
Headache (ADR), subjects n (%) (SAD single 100 mg capsule): 0
Hypersensitivity (ADR), subjects n (%) (SAD single 100 mg capsule): 0
Hypotension (ADR), subjects n (%) (SAD single 100 mg capsule): 0
Malaise (ADR), subjects n (%) (SAD single 100 mg capsule): 0
Nausea (ADR), number of events (SAD single 100 mg capsule): 1
Nausea (ADR), subjects n (%) (SAD single 100 mg capsule): 1 (16.7)
Neutropenia (ADR), number of events (SAD single 100 mg capsule): 1
Neutropenia (ADR), subjects n (%) (SAD single 100 mg capsule): 1 (16.7)
Oropharyngeal pain (ADR), subjects n (%) (SAD single 100 mg capsule): 0
Photosensitivity reaction (ADR), subjects n (%) (SAD single 100 mg capsule): 0
Subjects with ADRs, n (%) (SAD single 100 mg capsule): 3 (50.0)
Tachycardia (ADR), subjects n (%) (SAD single 100 mg capsule): 0
Vertigo (ADR), subjects n (%) (SAD single 100 mg capsule): 0
Vomiting (ADR), subjects n (%) (SAD single 100 mg capsule): 0
ADRs, number of events (SAD single 100 mg solution): 12
Abdominal discomfort (ADR), subjects n (%) (SAD single 100 mg solution): 0
Abdominal distension (ADR), subjects n (%) (SAD single 100 mg solution): 0
Abdominal pain (ADR), subjects n (%) (SAD single 100 mg solution): 0
Abdominal pain upper (ADR), subjects n (%) (SAD single 100 mg solution): 0
Constipation (ADR), subjects n (%) (SAD single 100 mg solution): 0
Decreased appetite (ADR), subjects n (%) (SAD single 100 mg solution): 0
Diarrhea (ADR), subjects n (%) (SAD single 100 mg solution): 0
Dysgeusia (ADR), number of events (SAD single 100 mg solution): 1
Dysgeusia (ADR), subjects n (%) (SAD single 100 mg solution): 1 (16.7)
Epigastric discomfort (ADR), subjects n (%) (SAD single 100 mg solution): 0
Gastroesophageal reflux disease (ADR), subjects n (%) (SAD single 100 mg solution): 0
Headache (ADR), number of events (SAD single 100 mg solution): 2
Headache (ADR), subjects n (%) (SAD single 100 mg solution): 2 (33.3)
Hypersensitivity (ADR), subjects n (%) (SAD single 100 mg solution): 0
Hypotension (ADR), subjects n (%) (SAD single 100 mg solution): 0
Malaise (ADR), subjects n (%) (SAD single 100 mg solution): 0
Nausea (ADR), number of events (SAD single 100 mg solution): 5
Nausea (ADR), subjects n (%) (SAD single 100 mg solution): 5 (83.3)
Neutropenia (ADR), subjects n (%) (SAD single 100 mg solution): 0
Oropharyngeal pain (ADR), subjects n (%) (SAD single 100 mg solution): 0
Photosensitivity reaction (ADR), subjects n (%) (SAD single 100 mg solution): 0
Subjects with ADRs, n (%) (SAD single 100 mg solution): 5 (83.3)
Tachycardia (ADR), subjects n (%) (SAD single 100 mg solution): 0
Vertigo (ADR), subjects n (%) (SAD single 100 mg solution): 0
Vomiting (ADR), number of events (SAD single 100 mg solution): 4
Vomiting (ADR), subjects n (%) (SAD single 100 mg solution): 4 (66.7)
ADRs, number of events (SAD single 300 mg capsule): 15
Abdominal discomfort (ADR), subjects n (%) (SAD single 300 mg capsule): 0
Abdominal distension (ADR), number of events (SAD single 300 mg capsule): 1
Abdominal distension (ADR), subjects n (%) (SAD single 300 mg capsule): 1 (16.7)
Abdominal pain (ADR), number of events (SAD single 300 mg capsule): 2
Abdominal pain (ADR), subjects n (%) (SAD single 300 mg capsule): 2 (33.3)
Abdominal pain upper (ADR), subjects n (%) (SAD single 300 mg capsule): 0
Constipation (ADR), subjects n (%) (SAD single 300 mg capsule): 0
Decreased appetite (ADR), number of events (SAD single 300 mg capsule): 1
Decreased appetite (ADR), subjects n (%) (SAD single 300 mg capsule): 1 (16.7)
Diarrhea (ADR), number of events (SAD single 300 mg capsule): 2
Diarrhea (ADR), subjects n (%) (SAD single 300 mg capsule): 2 (33.3)
Dysgeusia (ADR), subjects n (%) (SAD single 300 mg capsule): 0
Epigastric discomfort (ADR), subjects n (%) (SAD single 300 mg capsule): 0
Gastroesophageal reflux disease (ADR), subjects n (%) (SAD single 300 mg capsule): 0
Headache (ADR), number of events (SAD single 300 mg capsule): 1
Headache (ADR), subjects n (%) (SAD single 300 mg capsule): 1 (16.7)
Hypersensitivity (ADR), subjects n (%) (SAD single 300 mg capsule): 0
Hypotension (ADR), subjects n (%) (SAD single 300 mg capsule): 0
Malaise (ADR), number of events (SAD single 300 mg capsule): 1
Malaise (ADR), subjects n (%) (SAD single 300 mg capsule): 1 (16.7)
Nausea (ADR), number of events (SAD single 300 mg capsule): 4
Nausea (ADR), subjects n (%) (SAD single 300 mg capsule): 3 (50.0)
Neutropenia (ADR), subjects n (%) (SAD single 300 mg capsule): 0
Oropharyngeal pain (ADR), subjects n (%) (SAD single 300 mg capsule): 0
Photosensitivity reaction (ADR), subjects n (%) (SAD single 300 mg capsule): 0
Subjects with ADRs, n (%) (SAD single 300 mg capsule): 4 (66.7)
Tachycardia (ADR), subjects n (%) (SAD single 300 mg capsule): 0
Vertigo (ADR), subjects n (%) (SAD single 300 mg capsule): 0
Vomiting (ADR), number of events (SAD single 300 mg capsule): 3
Vomiting (ADR), subjects n (%) (SAD single 300 mg capsule): 3 (50.0)
ADRs, number of events (SAD single 500 mg tablet): 23
Abdominal discomfort (ADR), subjects n (%) (SAD single 500 mg tablet): 0
Abdominal distension (ADR), subjects n (%) (SAD single 500 mg tablet): 0
Abdominal pain (ADR), number of events (SAD single 500 mg tablet): 1
Abdominal pain (ADR), subjects n (%) (SAD single 500 mg tablet): 1 (16.7)
Abdominal pain upper (ADR), number of events (SAD single 500 mg tablet): 1
Abdominal pain upper (ADR), subjects n (%) (SAD single 500 mg tablet): 1 (16.7)
Constipation (ADR), number of events (SAD single 500 mg tablet): 1
Constipation (ADR), subjects n (%) (SAD single 500 mg tablet): 1 (16.7)
Decreased appetite (ADR), number of events (SAD single 500 mg tablet): 1
Decreased appetite (ADR), subjects n (%) (SAD single 500 mg tablet): 1 (16.7)
Diarrhea (ADR), number of events (SAD single 500 mg tablet): 4
Diarrhea (ADR), subjects n (%) (SAD single 500 mg tablet): 4 (66.7)
Dysgeusia (ADR), subjects n (%) (SAD single 500 mg tablet): 0
Epigastric discomfort (ADR), number of events (SAD single 500 mg tablet): 1
Epigastric discomfort (ADR), subjects n (%) (SAD single 500 mg tablet): 1 (16.7)
Gastroesophageal reflux disease (ADR), subjects n (%) (SAD single 500 mg tablet): 0
Headache (ADR), number of events (SAD single 500 mg tablet): 2
Headache (ADR), subjects n (%) (SAD single 500 mg tablet): 2 (33.3)
Hypersensitivity (ADR), number of events (SAD single 500 mg tablet): 1
Hypersensitivity (ADR), subjects n (%) (SAD single 500 mg tablet): 1 (16.7)
Hypotension (ADR), number of events (SAD single 500 mg tablet): 1
Hypotension (ADR), subjects n (%) (SAD single 500 mg tablet): 1 (16.7)
Malaise (ADR), subjects n (%) (SAD single 500 mg tablet): 0
Nausea (ADR), number of events (SAD single 500 mg tablet): 5
Nausea (ADR), subjects n (%) (SAD single 500 mg tablet): 5 (83.3)
Neutropenia (ADR), subjects n (%) (SAD single 500 mg tablet): 0
Oropharyngeal pain (ADR), number of events (SAD single 500 mg tablet): 1
Oropharyngeal pain (ADR), subjects n (%) (SAD single 500 mg tablet): 1 (16.7)
Photosensitivity reaction (ADR), subjects n (%) (SAD single 500 mg tablet): 0
Subjects with ADRs, n (%) (SAD single 500 mg tablet): 6 (100)
Tachycardia (ADR), number of events (SAD single 500 mg tablet): 1
Tachycardia (ADR), subjects n (%) (SAD single 500 mg tablet): 1 (16.7)
Vertigo (ADR), number of events (SAD single 500 mg tablet): 1
Vertigo (ADR), subjects n (%) (SAD single 500 mg tablet): 1 (16.7)
Vomiting (ADR), number of events (SAD single 500 mg tablet): 2
Vomiting (ADR), subjects n (%) (SAD single 500 mg tablet): 2 (33.3)
ADRs, number of events (SAD single 600 mg capsule): 15
Abdominal discomfort (ADR), number of events (SAD single 600 mg capsule): 1
Abdominal discomfort (ADR), subjects n (%) (SAD single 600 mg capsule): 1 (16.7)
Abdominal distension (ADR), subjects n (%) (SAD single 600 mg capsule): 0
Abdominal pain (ADR), subjects n (%) (SAD single 600 mg capsule): 0
Abdominal pain upper (ADR), subjects n (%) (SAD single 600 mg capsule): 0
Constipation (ADR), subjects n (%) (SAD single 600 mg capsule): 0
Decreased appetite (ADR), subjects n (%) (SAD single 600 mg capsule): 0
Diarrhea (ADR), number of events (SAD single 600 mg capsule): 2
Diarrhea (ADR), subjects n (%) (SAD single 600 mg capsule): 2 (33.3)
Dysgeusia (ADR), subjects n (%) (SAD single 600 mg capsule): 0
Epigastric discomfort (ADR), subjects n (%) (SAD single 600 mg capsule): 0
Gastroesophageal reflux disease (ADR), subjects n (%) (SAD single 600 mg capsule): 0
Headache (ADR), number of events (SAD single 600 mg capsule): 1
Headache (ADR), subjects n (%) (SAD single 600 mg capsule): 1 (16.7)
Hypersensitivity (ADR), subjects n (%) (SAD single 600 mg capsule): 0
Hypotension (ADR), subjects n (%) (SAD single 600 mg capsule): 0
Malaise (ADR), subjects n (%) (SAD single 600 mg capsule): 0
Nausea (ADR), number of events (SAD single 600 mg capsule): 6
Nausea (ADR), subjects n (%) (SAD single 600 mg capsule): 5 (83.3)
Neutropenia (ADR), subjects n (%) (SAD single 600 mg capsule): 0
Oropharyngeal pain (ADR), subjects n (%) (SAD single 600 mg capsule): 0
Photosensitivity reaction (ADR), number of events (SAD single 600 mg capsule): 1
Photosensitivity reaction (ADR), subjects n (%) (SAD single 600 mg capsule): 1 (16.7)
Subjects with ADRs, n (%) (SAD single 600 mg capsule): 5 (83.3)
Tachycardia (ADR), subjects n (%) (SAD single 600 mg capsule): 0
Vertigo (ADR), subjects n (%) (SAD single 600 mg capsule): 0
Vomiting (ADR), number of events (SAD single 600 mg capsule): 4
Vomiting (ADR), subjects n (%) (SAD single 600 mg capsule): 4 (66.7)
subjects with nausea and vomiting, percentage (SAD starting dose group (100 mg, 150 mL solution)): 83.3%
ADRs, number of events [1]: 68
TEAEs, number of events [1]: 90
subjects with TEAEs, number [1]: 23
subjects with TEAEs, percentage [1]: 77%
subjects with ADRs, percentage (capsule group (after formulation change)): 50%
subjects with ADRs, percentage (solution group): 83%
severe, life‐threatening, or fatal ADRs (across the study (SAD and MAD)): no severe, life‐threatening, or fatal ADRs
severity of most ADRs (across the study (SAD and MAD)): mild in severity
severe or serious adverse events (single oral dose up to 600 mg and multiple oral doses up to 200 mg twice daily for 14 days): No severe or serious adverse events were observed; also recorded: No severe or serious AEs were observed
